# According to ChEMBL document CHEMBL2321753, “Synthesis and biological evaluation of radioiodinated quinacrine-based derivatives for SPECT imaging of Aβ plaques” (Eur J Med Chem, 2013):
# Assays:
# [1] = molecular target: Amyloid-beta precursor protein (Homo sapiens, UniProt P05067); assay: Displacement of [125I]IMPY from amyloid beta (1 to 42) (unknown origin) after 3 hrs by gamma counting
# Procedure, shortened: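 Filtered through GF/B filters and bound radioactivity gamma-counted. IC50 from displacement curves of three independent experiments; Ki calculated with the Cheng–Prusoff equation.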
# Heart [2] = assay: Biodistribution in ddY mouse heart at 0.1 to 0.4 uCi, iv after 60 mins by gamma counting; type: ADME, organism-based; details: in vivo, 1 h
# Procedure, shortened: (§1)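 [125I]ligand (0.1–0.4 µCi) in 100 µL PBS (pH 7.4) containing 30 µL DMSO, injected into the tail vein of ddY mice (5 weeks, 22–25 g). Mice sacrificed at 2, 10, 30 and 60 min. Organs removed, weighed and gamma-counted. Values are % injected dose per gram, except stomach as % dose per organ. Mean (SD) of 3–6 mice per time point.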
# Pancreas [3] = assay: Biodistribution in ddY mouse pancreas at 0.1 to 0.4 uCi, iv after 60 mins by gamma counting; type: ADME, organism-based; details: in vivo, 1 h; procedure, shortened: as §1
# Stomach [4] = assay: Biodistribution in ddY mouse stomach assessed per organ at 0.1 to 0.4 uCi, iv after 60 mins by gamma counting; type: ADME, organism-based; details: in vivo, 1 h; procedure, shortened: as §1
# Lung [5] = assay: Biodistribution in ddY mouse lung at 0.1 to 0.4 uCi, iv after 60 mins by gamma counting; type: ADME, organism-based; details: in vivo, 1 h; procedure, shortened: as §1
# Spleen [6] = assay: Biodistribution in ddY mouse spleen at 0.1 to 0.4 uCi, iv after 60 mins by gamma counting; type: ADME, organism-based; details: in vivo, 1 h; procedure, shortened: as §1
# Intestine [7] = assay: Biodistribution in ddY mouse intestine at 0.1 to 0.4 uCi, iv after 60 mins by gamma counting; type: ADME, organism-based; details: in vivo, 1 h; procedure, shortened: as §1
# Kidney [8] = assay: Biodistribution in ddY mouse kidney at 0.1 to 0.4 uCi, iv after 60 mins by gamma counting; type: ADME, organism-based; details: in vivo, 1 h; procedure, shortened: as §1
# Liver [9] = assay: Biodistribution in ddY mouse liver at 0.1 to 0.4 uCi, iv after 60 mins by gamma counting; type: ADME, organism-based; details: in vivo, 1 h; procedure, shortened: as §1
# Brain [10] = assay: Biodistribution in ddY mouse brain at 0.1 to 0.4 uCi, iv after 60 mins by gamma counting; type: ADME, organism-based; details: in vivo, 1 h; procedure, shortened: as §1
# Blood [11] = assay: Biodistribution in ddY mouse blood at 0.1 to 0.4 uCi, iv after 60 mins by gamma counting; type: ADME, organism-based; details: in vivo, 1 h; procedure, shortened: as §1
# Heart [12] = assay: Biodistribution in ddY mouse heart at 0.1 to 0.4 uCi, iv after 30 mins by gamma counting; type: ADME, organism-based; details: in vivo, 0.5 h; procedure, shortened: as §1
# Pancreas [13] = assay: Biodistribution in ddY mouse pancreas at 0.1 to 0.4 uCi, iv after 30 mins by gamma counting; type: ADME, organism-based; details: in vivo, 0.5 h; procedure, shortened: as §1
# Stomach [14] = assay: Biodistribution in ddY mouse stomach assessed per organ at 0.1 to 0.4 uCi, iv after 30 mins by gamma counting; type: ADME, organism-based; details: in vivo, 0.5 h; procedure, shortened: as §1
# Lung [15] = assay: Biodistribution in ddY mouse lung at 0.1 to 0.4 uCi, iv after 30 mins by gamma counting; type: ADME, organism-based; details: in vivo, 0.5 h; procedure, shortened: as §1
# Spleen [16] = assay: Biodistribution in ddY mouse spleen at 0.1 to 0.4 uCi, iv after 30 mins by gamma counting; type: ADME, organism-based; details: in vivo, 0.5 h; procedure, shortened: as §1
# Intestine [17] = assay: Biodistribution in ddY mouse intestine at 0.1 to 0.4 uCi, iv after 30 mins by gamma counting; type: ADME, organism-based; details: in vivo, 0.5 h; procedure, shortened: as §1
# Kidney [18] = assay: Biodistribution in ddY mouse kidney at 0.1 to 0.4 uCi, iv after 30 mins by gamma counting; type: ADME, organism-based; details: in vivo, 0.5 h; procedure, shortened: as §1
# Liver [19] = assay: Biodistribution in ddY mouse liver at 0.1 to 0.4 uCi, iv after 30 mins by gamma counting; type: ADME, organism-based; details: in vivo, 0.5 h; procedure, shortened: as §1
# Brain [20] = assay: Biodistribution in ddY mouse brain at 0.1 to 0.4 uCi, iv after 30 mins by gamma counting; type: ADME, organism-based; details: in vivo, 0.5 h; procedure, shortened: as §1
# Blood [21] = assay: Biodistribution in ddY mouse blood at 0.1 to 0.4 uCi, iv after 30 mins by gamma counting; type: ADME, organism-based; details: in vivo, 0.5 h; procedure, shortened: as §1
# Heart [22] = assay: Biodistribution in ddY mouse heart at 0.1 to 0.4 uCi, iv after 10 mins by gamma counting; type: ADME, organism-based; details: in vivo; procedure, shortened: as §1
# Pancreas [23] = assay: Biodistribution in ddY mouse pancreas at 0.1 to 0.4 uCi, iv after 10 mins by gamma counting; type: ADME, organism-based; details: in vivo; procedure, shortened: as §1
# Stomach [24] = assay: Biodistribution in ddY mouse stomach assessed per organ at 0.1 to 0.4 uCi, iv after 10 mins by gamma counting; type: ADME, organism-based; details: in vivo; procedure, shortened: as §1
# Lung [25] = assay: Biodistribution in ddY mouse lung at 0.1 to 0.4 uCi, iv after 10 mins by gamma counting; type: ADME, organism-based; details: in vivo; procedure, shortened: as §1
# Spleen [26] = assay: Biodistribution in ddY mouse spleen at 0.1 to 0.4 uCi, iv after 10 mins by gamma counting; type: ADME, organism-based; details: in vivo; procedure, shortened: as §1
# Intestine [27] = assay: Biodistribution in ddY mouse intestine at 0.1 to 0.4 uCi, iv after 10 mins by gamma counting; type: ADME, organism-based; details: in vivo; procedure, shortened: as §1
# Liver [28] = assay: Biodistribution in ddY mouse liver at 0.1 to 0.4 uCi, iv after 10 mins by gamma counting; type: ADME, organism-based; details: in vivo; procedure, shortened: as §1
# Kidney [29] = assay: Biodistribution in ddY mouse kidney at 0.1 to 0.4 uCi, iv after 10 mins by gamma counting; type: ADME, organism-based; details: in vivo; procedure, shortened: as §1
# Brain [30] = assay: Biodistribution in ddY mouse brain at 0.1 to 0.4 uCi, iv after 10 mins by gamma counting; type: ADME, organism-based; details: in vivo; procedure, shortened: as §1
# Blood [31] = assay: Biodistribution in ddY mouse blood at 0.1 to 0.4 uCi, iv after 10 mins by gamma counting; type: ADME, organism-based; details: in vivo; procedure, shortened: as §1
# Pancreas [32] = assay: Biodistribution in ddY mouse pancreas at 0.1 to 0.4 uCi, iv after 2 mins by gamma counting; type: ADME, organism-based; details: in vivo; procedure, shortened: as §1
# Heart [33] = assay: Biodistribution in ddY mouse heart at 0.1 to 0.4 uCi, iv after 2 mins by gamma counting; type: ADME, organism-based; details: in vivo; procedure, shortened: as §1
# Stomach [34] = assay: Biodistribution in ddY mouse stomach assessed per organ at 0.1 to 0.4 uCi, iv after 2 mins by gamma counting; type: ADME, organism-based; details: in vivo; procedure, shortened: as §1
# Lung [35] = assay: Biodistribution in ddY mouse lung at 0.1 to 0.4 uCi, iv after 2 mins by gamma counting; type: ADME, organism-based; details: in vivo; procedure, shortened: as §1
# Intestine [36] = assay: Biodistribution in ddY mouse intestine at 0.1 to 0.4 uCi, iv after 2 mins by gamma counting; type: ADME, organism-based; details: in vivo; procedure, shortened: as §1
# Spleen [37] = assay: Biodistribution in ddY mouse spleen at 0.1 to 0.4 uCi, iv after 2 mins by gamma counting; type: ADME, organism-based; details: in vivo; procedure, shortened: as §1
# Kidney [38] = assay: Biodistribution in ddY mouse kidney at 0.1 to 0.4 uCi, iv after 2 mins by gamma counting; type: ADME, organism-based; details: in vivo; procedure, shortened: as §1
# Liver [39] = assay: Biodistribution in ddY mouse liver at 0.1 to 0.4 uCi, iv after 2 mins by gamma counting; type: ADME, organism-based; details: in vivo; procedure, shortened: as §1
# Blood [40] = assay: Biodistribution in ddY mouse blood at 0.1 to 0.4 uCi, iv after 2 mins by gamma counting; type: ADME, organism-based; details: in vivo; procedure, shortened: as §1
# Brain [41] = assay: Biodistribution in ddY mouse brain at 0.1 to 0.4 uCi, iv after 2 mins by gamma counting; type: ADME, organism-based; details: in vivo; procedure, shortened: as §1
# [42] = n-octanol-sodium phosphate buffer partition co-efficient, log D of the compound at pH 7.4 by shake flask method; type: physicochemical
# Procedure, shortened: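 Shake-flask partition between n-octanol and sodium phosphate buffer, pH 7.4, shaken 10 min at room temperature, then centrifuged. Weighed 0.5 mL samples of each layer counted. log D from the ratio of cpm per gram of octanol to cpm per gram of buffer; n = 3.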
# Amyloid-beta precursor protein, sequence (P05067 whole entry): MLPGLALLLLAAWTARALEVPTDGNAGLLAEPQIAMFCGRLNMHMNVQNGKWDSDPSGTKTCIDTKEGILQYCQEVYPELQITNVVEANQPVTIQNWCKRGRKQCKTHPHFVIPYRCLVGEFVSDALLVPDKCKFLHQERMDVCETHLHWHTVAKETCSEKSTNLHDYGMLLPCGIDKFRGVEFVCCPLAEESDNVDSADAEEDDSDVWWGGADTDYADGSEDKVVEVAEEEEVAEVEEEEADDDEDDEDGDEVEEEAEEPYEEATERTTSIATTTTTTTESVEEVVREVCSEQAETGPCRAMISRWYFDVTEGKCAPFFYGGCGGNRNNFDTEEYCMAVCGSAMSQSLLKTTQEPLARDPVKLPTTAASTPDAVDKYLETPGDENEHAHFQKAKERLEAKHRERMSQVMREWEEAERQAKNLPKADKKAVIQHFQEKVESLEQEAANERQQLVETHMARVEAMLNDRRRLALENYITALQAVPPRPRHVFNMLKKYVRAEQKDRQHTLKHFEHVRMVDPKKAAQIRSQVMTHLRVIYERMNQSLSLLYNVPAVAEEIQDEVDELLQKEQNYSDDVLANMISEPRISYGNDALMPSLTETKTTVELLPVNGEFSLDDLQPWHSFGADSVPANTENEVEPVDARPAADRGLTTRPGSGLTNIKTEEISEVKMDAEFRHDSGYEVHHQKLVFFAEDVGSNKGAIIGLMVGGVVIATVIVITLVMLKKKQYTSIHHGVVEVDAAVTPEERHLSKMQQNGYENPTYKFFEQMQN
smiles,measurement,setting,value
COc1ccc2nc3cc(I)ccc3c(N(C)C)c2c1,Ki,[1],121 nM
COc1c2ccccc2nc2cc(I)ccc12,Ki,[1],> 10000 nM
COc1ccc2nc3cc(I)ccc3c(N)c2c1,Ki,[1],83.5 nM
COc1ccc2nc3cc([125I])ccc3c(N(C)C)c2c1,Drug uptake,Heart [2],4.33 % ID/g
same,Drug uptake,Pancreas [3],9.81 % ID/g
same,Drug uptake,Stomach [4],1.4 %ID
same,Drug uptake,Lung [5],21.84 % ID/g
same,Drug uptake,Spleen [6],11.22 % ID/g
same,Drug uptake,Intestine [7],6.5 % ID/g
same,Drug uptake,Kidney [8],16.34 % ID/g
same,Drug uptake,Liver [9],12.55 % ID/g
same,Drug uptake,Brain [10],0.23 % ID/g
same,Drug uptake,Blood [11],0.64 % ID/g
same,Drug uptake,Heart [12],9.08 % ID/g
same,Drug uptake,Pancreas [13],7.85 % ID/g
same,Drug uptake,Stomach [14],2.21 %ID
same,Drug uptake,Lung [15],46.47 % ID/g
same,Drug uptake,Spleen [16],14.49 % ID/g
same,Drug uptake,Intestine [17],5.33 % ID/g
same,Drug uptake,Kidney [18],21.56 % ID/g
same,Drug uptake,Liver [19],16.43 % ID/g
same,Drug uptake,Brain [20],0.28 % ID/g
same,Drug uptake,Blood [21],1.26 % ID/g
same,Drug uptake,Heart [22],11.2 % ID/g
same,Drug uptake,Pancreas [23],6.5 % ID/g
same,Drug uptake,Stomach [24],2.18 %ID
same,Drug uptake,Lung [25],57.02 % ID/g
same,Drug uptake,Spleen [26],9.65 % ID/g
same,Drug uptake,Intestine [27],3.13 % ID/g
same,Drug uptake,Liver [28],11.77 % ID/g
same,Drug uptake,Kidney [29],18.16 % ID/g
same,Drug uptake,Brain [30],0.26 % ID/g
same,Drug uptake,Blood [31],1.97 % ID/g
same,Drug uptake,Pancreas [32],5.21 % ID/g
same,Drug uptake,Heart [33],16.28 % ID/g
same,Drug uptake,Stomach [34],1.37 %ID
same,Drug uptake,Lung [35],79.34 % ID/g
same,Drug uptake,Intestine [36],2.22 % ID/g
same,Drug uptake,Spleen [37],6.94 % ID/g
same,Drug uptake,Kidney [38],16.71 % ID/g
same,Drug uptake,Liver [39],10.85 % ID/g
same,Drug uptake,Blood [40],4.76 % ID/g
same,Drug uptake,Brain [41],0.33 % ID/g
same,logD,[42],2.19
COc1ccc2nc3cc([125I])ccc3c(N)c2c1,Drug uptake,Heart [2],0.49 % ID/g
same,Drug uptake,Pancreas [3],0.76 % ID/g
same,Drug uptake,Stomach [4],1.74 %ID
same,Drug uptake,Lung [5],1.4 % ID/g
same,Drug uptake,Spleen [6],3.28 % ID/g
same,Drug uptake,Intestine [7],11.2 % ID/g
same,Drug uptake,Kidney [8],3.58 % ID/g
same,Drug uptake,Liver [9],2.84 % ID/g
same,Drug uptake,Brain [10],0.19 % ID/g
same,Drug uptake,Blood [11],0.49 % ID/g
same,Drug uptake,Heart [12],2.26 % ID/g
same,Drug uptake,Pancreas [13],4.98 % ID/g
same,Drug uptake,Stomach [14],6.66 %ID
same,Drug uptake,Lung [15],5.04 % ID/g
same,Drug uptake,Spleen [16],10.6 % ID/g
same,Drug uptake,Intestine [17],17.49 % ID/g
same,Drug uptake,Kidney [18],12.64 % ID/g
same,Drug uptake,Liver [19],8.4 % ID/g
same,Drug uptake,Brain [20],1.27 % ID/g
same,Drug uptake,Blood [21],1.46 % ID/g
same,Drug uptake,Heart [22],4.57 % ID/g
same,Drug uptake,Pancreas [23],11.52 % ID/g
same,Drug uptake,Stomach [24],6.58 %ID
same,Drug uptake,Lung [25],14.29 % ID/g
same,Drug uptake,Spleen [26],14.65 % ID/g
same,Drug uptake,Intestine [27],14.19 % ID/g
same,Drug uptake,Liver [28],14.79 % ID/g
same,Drug uptake,Kidney [29],22.51 % ID/g
same,Drug uptake,Brain [30],3.16 % ID/g
same,Drug uptake,Blood [31],2.09 % ID/g
same,Drug uptake,Pancreas [32],4.34 % ID/g
same,Drug uptake,Heart [33],4.46 % ID/g
same,Drug uptake,Stomach [34],0.99 %ID
same,Drug uptake,Lung [35],9.91 % ID/g
same,Drug uptake,Intestine [36],1.86 % ID/g
same,Drug uptake,Spleen [37],4.7 % ID/g
same,Drug uptake,Kidney [38],9.81 % ID/g
same,Drug uptake,Liver [39],6.24 % ID/g
same,Drug uptake,Blood [40],1.15 % ID/g
same,Drug uptake,Brain [41],1.35 % ID/g
same,logD,[42],2.13
